Values after ≈ are worked out from the molar mass of the structure shown.
Columns and labels:
B16 = experiment: Inhibitory concentration for cytotoxic activity against B16 cell line; type: functional, cell-based; conditions: Mus musculus
Method in brief: (§1)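 […] cytotoxicity measured by MTT assay on B16, Vero, U87 and SiHa cells, run alongside HUVEC for selectivity comparison.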

Vero = experiment: Inhibitory concentration for cytotoxic activity against Vero cell line; type: functional, cell-based; conditions: Chlorocebus sabaeus; method in brief: as §1
[1] = Inhibitory concentration for cytotoxic activity against U87 cell line; type: functional, cell-based, U-87MG ATCC; conditions: Homo sapiens, U-87 MG; method in brief: as §1
HUVEC [2] = experiment: Inhibitory concentration against human umbilical vein endothelial cells(HUVEC) growth; type: functional, cell-based
Method in brief: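 Human umbilical vein endothelial cell (HUVEC) proliferation assay; IC50 derived by nonlinear regression.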

HUVEC [3] = experiment: Percentage tube formation inhibition against human umbilical vein endothelial cells(HUVEC) at a concentration of 10 ug/mL; type: functional
Method in brief: (§2)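 HUVEC tube formation with test agent at 10, 5 or 2.5 µg/mL; total tube length per field quantified by image analysis and expressed as a percentage of the untreated control.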

HUVEC [4] = experiment: Percentage tube formation inhibition against human umbilical vein endothelial cells(HUVEC) at a concentration of 5 ug/mL; type: functional; method in brief: as §2
SiHa = experiment: Inhibitory concentration for cytotoxic activity against SiHa cell line; type: functional, cell-based; conditions: Homo sapiens; method in brief: as §1
HUVEC [5] = experiment: Percentage tube formation inhibition against human umbilical vein endothelial cells(HUVEC) at a concentration of 2.5 ug/mL; type: functional; method in brief: as §2

Compound | IC50 (B16) [µg/mL] | IC50 (Vero) [µg/mL] | IC50 [1] [µg/mL] | IC50 (HUVEC [2]) [µg/mL] | inhibition at 10 µg/mL (HUVEC [3]) [%] | inhibition at 5 µg/mL (HUVEC [4]) [%] | IC50 (SiHa) [µg/mL] | inhibition at 2.5 µg/mL (HUVEC [5]) [%]
COc1cc(/C=C/C(=O)c2cccc(NC(=O)c3ccccc3)c2)ccc1O | 0.82 (≈ 2.2 µM) | 3.47 (≈ 9.29 µM) | 8.82 (≈ 23.6 µM) | 0.37 (≈ 0.991 µM) | 69 | 48 | 4.57 (≈ 12.2 µM) | 
COc1cc(/C=C/C(=O)c2cccc(NC(=O)c3cccs3)c2)ccc1O | 6.93 (≈ 18.3 µM) | 3.98 (≈ 10.5 µM) | 14.7 (≈ 38.7 µM) | 0.38 (≈ 1 µM) | 90 | 80 | 6.57 (≈ 17.3 µM) | 71
COc1cc(/C=C/C(=O)c2cccc(NC(=O)c3ccc(Cl)cc3)c2)ccc1O | 0.59 (≈ 1.45 µM) | 3.82 (≈ 9.37 µM) | > 50 | 0.76 (≈ 1.86 µM) | 66 | 42 | 2.3 (≈ 5.64 µM) | 
COC(=O)C(=O)Nc1cccc(C(=O)/C=C/c2ccc(O)c(OC)c2)c1 | 4.41 (≈ 12.4 µM) | 3.55 (≈ 9.99 µM) | 12.2 (≈ 34.4 µM) | 1.5 (≈ 4.22 µM) | 43 | 20 | 7.71 (≈ 21.7 µM) | 
CCCC(=O)Nc1cccc(C(=O)/C=C/c2ccc(O)c(OC)c2)c1 | 1.43 (≈ 4.21 µM) | 2.04 (≈ 6.01 µM) | 5.56 (≈ 16.4 µM) | 1.27 (≈ 3.74 µM) | 87 | 57 | 3.94 (≈ 11.6 µM) | 40
COc1cc(/C=C/C(=O)c2cccc(NC(=O)C(C)C)c2)ccc1O | 1.09 (≈ 3.21 µM) | 3.47 (≈ 10.2 µM) | 8.31 (≈ 24.5 µM) | 1.44 (≈ 4.24 µM) | 56 | 51 | 5.96 (≈ 17.6 µM) | 11
COc1cc(/C=C/C(=O)c2cccc(NC(=O)c3c(Cl)cccc3Cl)c2)ccc1O | 1.58 (≈ 3.57 µM) | 2.48 (≈ 5.61 µM) | 17.8 (≈ 40.3 µM) | 0.46 (≈ 1.04 µM) | 99 | 88 | 3.56 (≈ 8.05 µM) | 53
COc1cc(/C=C/C(=O)c2cccc(N)c2)ccc1O | 11.5 (≈ 42.6 µM) | 6.02 (≈ 22.4 µM) | 7.71 (≈ 28.6 µM) | 2.87 (≈ 10.7 µM) | 90 | 50 | 12.3 (≈ 45.8 µM) | 20
COc1cc(/C=C/C(=O)c2cccc(NC(=O)c3ccco3)c2)ccc1O | 5.46 (≈ 15 µM) | 3.11 (≈ 8.56 µM) | 6.65 (≈ 18.3 µM) | 0.38 (≈ 1.05 µM) | 100 | 82 | 0.76 (≈ 2.09 µM) | 61
COc1cc(/C=C/C(=O)c2cccc(NC(=O)c3ccc(Cl)cc3Cl)c2)ccc1O | 12.8 (≈ 29 µM) | 27.2 (≈ 61.5 µM) | > 50 | 0.4 (≈ 0.904 µM) | 70 | 51 | 34.4 (≈ 77.8 µM) | 29
COc1cc(/C=C/C(=O)c2cccc(NC(=O)c3ccc(Cl)c(Cl)c3)c2)ccc1O | 3.88 (≈ 8.77 µM) | > 50 | 29.5 (≈ 66.6 µM) | 2.97 (≈ 6.71 µM) | 45 | 5 | 25.3 (≈ 57.2 µM) | 
COc1cc(/C=C/C(=O)c2cccc(NC(=O)c3cc(Cl)cc(Cl)c3)c2)ccc1O | 4.83 (≈ 10.9 µM) | > 50 | > 50 | 0.75 (≈ 1.7 µM) | 58 | 51 | 17.7 (≈ 40 µM) | 15
COc1cc(/C=C/C(=O)c2cccc(NC(C)=O)c2)ccc1O | 3.62 (≈ 11.6 µM) | 14.5 (≈ 46.5 µM) | > 50 | 7.06 (≈ 22.7 µM) | 32 | 15 | 15.8 (≈ 50.6 µM) | 
CCOC(=O)C(=O)Nc1cccc(C(=O)/C=C/c2ccc(O)c(OC)c2)c1 | 7.03 (≈ 19 µM) | > 50 | > 50 | 13.3 (≈ 36 µM) | 66 | 45 | > 50 | 
COc1cc(/C=C/C(=O)CC(=O)/C=C/c2ccc(O)c(OC)c2)ccc1O [CURCUMIN] |  |  |  | 10.8 (≈ 29.4 µM) |  |  |  | 
